# B1: Osa-1-4 twister ribozyme (parent)
# chain: CCGCCUAACACUGCCAAUGCCGGUCCCAAGCCCGGAUAAAAGUGGAGGGGGCGG
# Variants of: B1
# Experiment: self-cleavage, relative activity (ratio to wild type); higher = more cleavage; co-transcriptional
# How it was run: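 A DNA template for a 54-nucleotide Oryza sativa twister ribozyme was synthesised with 97 % wild-type base and 1 % of each other base at the 48 positions downstream of the cleavage site. It was transcribed in vitro for 2 h at 37 °C, allowing co-transcriptional self-cleavage, then reverse-transcribed with a template-switching oligonucleotide, PCR-amplified and deep-sequenced. Cleavage status was scored from reads with or without upstream sequence. Relative activity is fraction cleaved normalised to wild type.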
row,Variant,self-cleavage
1,CCGCCUAACACUGCAAAUGCCGGUCCCAAGCCCGGACAAAAGUGGAGGGGGCGG,0.59
2,CCGCCUAACACUGCAAAUGCCGGUCCCAAGCCCGGAGAAAAGUGGAGGGGGCGG,0.78
3,CCGCCUAACACUGCAAAUGCCGGUCCCAAGCCCGGAAAAAAGUGGAGGGGGCGG,0.51
4,CCGCCUAACACUGCGAAUGCCUGUCCCAAGCCCGGAUAAAAGUGGAGGGGGCGG,0.09
5,CCGCCUAACACUGCGAAUGCCAGUCCCAAGCCCGGAUAAAAGUGGAGGGGGCGG,0.16
6,CCGCCUAACACUGCGAAUGCCCGUCCCAAGCCCGGAUAAAAGUGGAGGGGGCGG,0.06
7,CCGCCUAACACUGCGAAUGCCGGUCCCAAGCCCGGAUAAAAGUGGAGAGGGCGG,0.05
8,CCGCCUAACACUGCGAAUGCCGGUCCCAAGCCCGGAUAAAAGUGGAGCGGGCGG,0.05
9,CCGCCUAACACUGCGAAUGCCGGUCCCAAGCCCGGAUAAAAGUGGAGUGGGCGG,0.04
10,CCGCCUAACACUGCGAAUGCCGGUACCAAGCCCGGAUAAAAGUGGAGGGGGCGG,0.05
11,CCGCCUAACACUGCGAAUGCCGGUGCCAAGCCCGGAUAAAAGUGGAGGGGGCGG,0.07
12,CCGCCUAACACUGCGAAUGCCGGUUCCAAGCCCGGAUAAAAGUGGAGGGGGCGG,0.12
13,CCGCCUAACACUGCAAAUGCCGGCCCCAAGCCCGGAUAAAAGUGGAGGGGGCGG,0.08
14,CCGCCUAACACUGCAAAUGCCGGGCCCAAGCCCGGAUAAAAGUGGAGGGGGCGG,0.02
15,CCGCCUAACACUGCAAAUGCCGGACCCAAGCCCGGAUAAAAGUGGAGGGGGCGG,0.05
16,CCGCCUAACACGGCAAAUGCCGGUCCCAAGCCCGGAUAAAAGUGGAGGGGGCGG,0.15
17,CCGCCUAACACAGCAAAUGCCGGUCCCAAGCCCGGAUAAAAGUGGAGGGGGCGG,0.11
18,CCGCCUAACACCGCAAAUGCCGGUCCCAAGCCCGGAUAAAAGUGGAGGGGGCGG,0.07
19,CCGCCUAACACUGCGAAUGGCGGUCCCAAGCCCGGAUAAAAGUGGAGGGGGCGG,0.08
20,CCGCCUAACACUGCGAAUGUCGGUCCCAAGCCCGGAUAAAAGUGGAGGGGGCGG,0.69
21,CCGCCUAACACUGCGAAUGACGGUCCCAAGCCCGGAUAAAAGUGGAGGGGGCGG,0.54
22,CCGCCUAACACUGCAAAAGCCGGUCCCAAGCCCGGAUAAAAGUGGAGGGGGCGG,0.51
23,CCGCCUAACACUGCAAAGGCCGGUCCCAAGCCCGGAUAAAAGUGGAGGGGGCGG,0.49
24,CCGCCUAACACUGCAAACGCCGGUCCCAAGCCCGGAUAAAAGUGGAGGGGGCGG,0.58

row,Variant,self-cleavage
1,CCGCCUAACACUGCGAAUGCCGGUCCCAAGCCCGGAUAAAAGUGCAGGGGGCGG,0.04
2,CCGCCUAACACUGCGAAUGCCGGUCCCAAGCCCGGAUAAAAGUGAAGGGGGCGG,0.07
3,CCGCCUAACACUGCGAAUGCCGGUCCCAAGCCCGGAUAAAAGUGUAGGGGGCGG,0.04
4,CCGCCUAACACUGCAAAUGCCGGUCCCAAGCCCGGAUAAAAGUGGAGGGGGCGA,0.19
5,CCGCCUAACACUGCAAAUGCCGGUCCCAAGCCCGGAUAAAAGUGGAGGGGGCGU,0.43
6,CCGCCUAACACUGCAAAUGCCGGUCCCAAGCCCGGAUAAAAGUGGAGGGGGCGC,0.11
7,CCGCCUAACACUGCGAAUGCCGGUCCCAAGCGCGGAUAAAAGUGGAGGGGGCGG,0.12
8,CCGCCUAACACUGCGAAUGCCGGUCCCAAGCACGGAUAAAAGUGGAGGGGGCGG,0.05
9,CCGCCUAACACUGCGAAUGCCGGUCCCAAGCUCGGAUAAAAGUGGAGGGGGCGG,0.07
10,CCGCCUAACACUGCGAAUGCCGGUCCCAAGCCCGGAUAAAAAUGGAGGGGGCGG,0.12
11,CCGCCUAACACUGCGAAUGCCGGUCCCAAGCCCGGAUAAAAUUGGAGGGGGCGG,0.05
12,CCGCCUAACACUGCGAAUGCCGGUCCCAAGCCCGGAUAAAACUGGAGGGGGCGG,0.08
13,CCGCCUAACACUGCGAAUGCCGGUCCCAAGCCUGGAUAAAAGUGGAGGGGGCGG,0.11
14,CCGCCUAACACUGCGAAUGCCGGUCCCAAGCCAGGAUAAAAGUGGAGGGGGCGG,0.05
15,CCGCCUAACACUGCGAAUGCCGGUCCCAAGCCGGGAUAAAAGUGGAGGGGGCGG,0.06
16,CCGCCUAACACUGCGAAUGCCGGUCCCAAGCCCGGAUAAAAGUGGAAGGGGCGG,0.08
17,CCGCCUAACACUGCGAAUGCCGGUCCCAAGCCCGGAUAAAAGUGGACGGGGCGG,0.06
18,CCGCCUAACACUGCGAAUGCCGGUCCCAAGCCCGGAUAAAAGUGGAUGGGGCGG,0.09
19,CCGCCUAACACUGCGAAUACCGGUCCCAAGCCCGGAUAAAAGUGGAGGGGGCGG,0.95
20,CCGCCUAACACUGCGAAUCCCGGUCCCAAGCCCGGAUAAAAGUGGAGGGGGCGG,0.74
21,CCGCCUAACACUGCGAAUUCCGGUCCCAAGCCCGGAUAAAAGUGGAGGGGGCGG,0.7
22,CCGCCUAACACUGCAAAUGCCGGUCCCAAGCCCGGAUAAAAGUGGAGGGGGCCG,0.06
23,CCGCCUAACACUGCAAAUGCCGGUCCCAAGCCCGGAUAAAAGUGGAGGGGGCAG,0.14
24,CCGCCUAACACUGCAAAUGCCGGUCCCAAGCCCGGAUAAAAGUGGAGGGGGCUG,0.1

# Source: the RNAGym collection of RNA variant scans (doi:10.1002/anie.201605470)
